The source made the active and inactive calls. The rule behind the calls is not given here.
How the values were obtained:
[1] = system: Platelet; test: Antiplatelet activity in platelet rich plasma (unknown origin) assessed as inhibition of ADP-induced platelet aggregation at 8 mM relative to control; assay type: functional
[2] = system: Platelet; test: Antiplatelet activity in platelet rich plasma (unknown origin) assessed as inhibition of arachidonic acid-induced platelet aggregation at 1 mM relative to control; assay type: functional
[3] = system: 3T3-L1; test: Induction of nitric oxide production in TNF-alpha-induced insulin resistant mouse 3T3L1 cells at 10 uM after 0.5 to 6 hrs by DAF-FM-2DA dye based fluorescence assay; assay type: functional, cell-based
Method in brief: (§1)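 Insulin-resistant 3T3-L1 adipocytes (TNF-α 4 ng/mL, 4 days) were treated for varying times, with or without 20 μM C-PTIO. Vehicle was DMSO 0.1% or NaOH 10 μM. Cells were washed in KRP, loaded with 10 μM DAF-FM-2DA in pH 7.4 PBS at 37 °C for 30 min, and read at Ex/Em 485/515 nm. Three experiments.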

[4] = system: Mus musculus; test: Cardioprotective activity in db/db BKS.Cg-Dock7m +/+ Leprdb/J mouse assessed as decrease in serum cTnI level at 27 umol/kg, po administered as daily dose via gavage for 18 days by ELISA; assay type: functional, organism-based
Method in brief: (§2)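 db/db mice were gavaged daily for 18 days in 0.5% CMC-Na, with vehicle-treated model and C57BL/6 control groups. Tail vein blood was collected and serum TNF-α and cTnI measured by commercial ELISA kits. Six individual experiments, mean ± SD, one-way ANOVA.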

[5] = system: Platelet; test: Antiplatelet activity in platelet rich plasma (unknown origin) assessed as inhibition of arachidonic acid-induced platelet aggregation at 4 mM relative to control; assay type: functional
[6] = system: Platelet; test: Antiplatelet activity in platelet rich plasma (unknown origin) assessed as inhibition of ADP-induced platelet aggregation at 1 mM relative to control; assay type: functional
[7] = system: Platelet; test: Antiplatelet activity in platelet rich plasma (unknown origin) assessed as inhibition of ADP-induced platelet aggregation at 2 mM relative to control; assay type: functional
[8] = system: Mus musculus; test: Antidiabetic activity in spontaneous db/db BKS.Cg-Dock7m +/+ Leprdb/J mouse assessed as decrease in fasting blood glucose level at 10 mg/kg, po administered as daily dose via gavage for 18 days measured on day 9 post last dose by glucometric analysis; assay type: functional, organism-based
Method in brief: (§3)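 Male db/db mice (BKS.Cg-Dock7m +/+ Leprdb/J), 6 weeks old on purchase, randomized, n=8 per group. Dosed by gavage in 0.5% CMC-Na daily for 18 consecutive days. Vehicle-dosed db/db and C57BL/6 mice served as model and control. Fasting glucose was read by glucometer every three days. On day 12, after an overnight fast, 2 g/kg glucose was given orally. Blood glucose was read at 0–120 min and AUC calculated. Mean ± SEM.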

[9] = system: Platelet; test: Antiplatelet activity in platelet rich plasma (unknown origin) assessed as inhibition of arachidonic acid-induced platelet aggregation at 8 mM relative to control; assay type: functional
[10] = system: Platelet; test: Antiplatelet activity in platelet rich plasma (unknown origin) assessed as inhibition of arachidonic acid-induced platelet aggregation at 0.4 mM relative to control; assay type: functional
[11] = system: Mus musculus; test: Effect on lipid metabolism in spontaneous db/db BKS.Cg-Dock7m +/+ Leprdb/J mouse assessed as increase in serum HDL level at 27 umol/kg, po administered as daily dose via gavage for 18 days; assay type: functional, organism-based
Method in brief: (§4)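 db/db mice were gavaged daily for 18 days in 0.5% CMC-Na (n=8 per group), with a vehicle model group. On day 19, blood was collected and serum prepared by centrifugation. Serum triglyceride and HDL were then measured.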

[12] = system: 3T3-L1; test: Induction of nitric oxide mediated increase in insulin-stimulated 2-NBDG uptake in TNF-alpha-induced insulin resistant mouse 3T3L1 cells at 3 to 10 uM preincubated for 48 hrs followed by 2-NBDG addition measured after 30 mins in presence of insulin by fluorescence assay; assay type: functional, cell-based
Method in brief: (§5)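 Day-8 differentiated 3T3-L1 adipocytes received TNF-α (4 ng/mL) daily for 4 days. They were pretreated in triplicate for 48 h (C-PTIO 20 μM where indicated), then given 100 μM 2-NBDG at 37 °C for 30 min in the dark, with or without insulin. After KRP washes, fluorescence was read at Ex/Em 485/515 nm. Three experiments, mean ± SD.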

[13] = Metabolic stability in human liver microsomes after 0.5 hrs in presence of NADPH by HPLC analysis; assay type: ADME, Microsome; conditions: read-out: Stability
Method in brief: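 Compound (100 mM DMSO stock) was added in triplicate to 0.1 M phosphate buffer pH 7.4 with 3.3 mM MgCl2 and human liver microsomes, then preincubated 5 min at 37 °C. NADPH (1.3 mM stock) was added and incubation continued 0, 0.5, 1, 2 or 6 h. Acetonitrile quench, then HPLC at 254 nm.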

[14] = system: 3T3-L1; test: Induction of nitric oxide production in TNF-alpha-induced insulin resistant mouse 3T3L1 cells at 3 to 10 uM after 0.5 to 6 hrs in presence of nitric oxide scavenger C-PTIO by DAF-FM-2DA dye-based fluorescence assay; assay type: functional, cell-based; method in brief: as §1
[15] = system: Platelet; test: Antiplatelet activity in platelet rich plasma (unknown origin) assessed as inhibition of ADP-induced platelet aggregation at 0.8 mM relative to control; assay type: functional
[16] = Toxicity in spontaneous db/db BKS.Cg-Dock7m +/+ Leprdb/J mouse assessed as body weight gain at 13.5 umol/kg, po administered as daily dose via gavage treated for 18 days measured post last dose (reference value: 5.6 +/- 2.1 g); assay type: organism-based; conditions: in vivo, 432 h
[17] = system: Mus musculus; test: Cardioprotective activity in db/db BKS.Cg-Dock7m +/+ Leprdb/J mouse assessed as decrease in serum cTnI level administered po as daily dose via gavage for 18 days by ELISA; assay type: functional, organism-based; method in brief: as §2
[18] = system: Mus musculus; test: Antidiabetic activity in spontaneous db/db BKS.Cg-Dock7m +/+ Leprdb/J mouse assessed as decrease in fasting blood glucose level at 10 to 20 mg/kg, po administered as daily dose via gavage for 18 days measured on day 9 post last dose by glucometric analysis; assay type: functional, organism-based; method in brief: as §3
[19] = system: Platelet; test: Antiplatelet activity in platelet rich plasma (unknown origin) assessed as inhibition of arachidonic acid-induced platelet aggregation at 0.8 mM relative to control; assay type: functional
[20] = system: 3T3-L1; test: Induction of nitric oxide mediated increase in insulin-stimulated 2-NBDG uptake in TNF-alpha-induced insulin resistant mouse 3T3L1 cells at 3 to 10 uM preincubated for 48 hrs followed by 2-NBDG addition measured after 30 mins in presence of nitric oxide scavenger C-PTIO by fluorescence assay; assay type: functional, cell-based; method in brief: as §5
[21] = system: Mus musculus; test: Effect on lipid metabolism in spontaneous db/db BKS.Cg-Dock7m +/+ Leprdb/J mouse assessed as decrease in serum triglyceride level at 27 umol/kg, po administered as daily dose via gavage for 18 days; assay type: functional, organism-based; method in brief: as §4
[22] = system: 3T3-L1; test: Inhibition of MDA level in TNF-alpha-induced insulin resistant mouse 3T3L1 cells at 3 to 10 uM after 48 hrs; assay type: functional, cell-based
[23] = system: Platelet; test: Antiplatelet activity in platelet rich plasma (unknown origin) assessed as inhibition of ADP-induced platelet aggregation at 0.4 mM relative to control; assay type: functional
[24] = system: 3T3-L1; test: Induction of GSH level in TNF-alpha-induced insulin resistant mouse 3T3L1 cells at 3 to 10 uM after 48 hrs; assay type: functional, cell-based
Method in brief: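 3T3-L1 preadipocytes were differentiated, and mature adipocytes made insulin resistant with TNF-α (4 ng/mL) daily for 4 days. Cells were then treated in triplicate for 48 h, with or without 20 μM C-PTIO. Lysate GSH, SOD and MDA were measured with kits. Three experiments, mean ± SD.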

Compound: CN(CCOc1ccc(CC2SC(=O)NC2=O)cc1)c1ccccn1 (centres undefined) [ROSIGLITAZONE]
- inhibition at 8000 µM [1]: 64%
- inhibition at 1000 µM [2]: 14.8%
- Activity [3]: inactive
- Activity [4]: Active
- inhibition at 4000 µM [5]: 42.2%
- inhibition at 1000 µM [6]: 6.1%
- inhibition at 2000 µM [7]: 25.3%
- Activity [8]: Active
- inhibition at 8000 µM [9]: 54.4%

Compound: CCN(CC)/[N+]([O-])=N/OCOC(=O)/C=C/c1ccc(OC(=O)OCN2C(=O)SC(Cc3ccc(OCCN(C)c4ccccn4)cc3)C2=O)c(OC)c1 (centres undefined)
- inhibition at 400 µM [10]: 40.6%
- Activity [11]: Active
- Activity [12]: Active
- remaining at 0.5 h [13]: 94.3%
- Activity [14]: inactive
- inhibition at 800 µM [15]: 26.2%
- Activity [16]: 4 g
- Activity [17]: Dose-dependent effect
- Activity [18]: Active
- inhibition at 800 µM [19]: 51.6%
- Activity [20]: inactive
- Activity [21]: Active
- inhibition [22]: Active
- inhibition at 400 µM [23]: 18.8%
- Activity [24]: Active

Source: ChEMBL document CHEMBL4325910, “Design and synthesis of rosiglitazone-ferulic acid-nitric oxide donor trihybrids for improving glucose tolerance” (Eur J Med Chem, 2019)
